Measured values as given in the EternaBench riboswitch data.

Tested on: MS2 coat protein
Test: apparent Kd, MS2 coat protein; higher = weaker binding; RNA-MaP array; FMN 200 µM where present
Summary of the method: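 Each design was made on Illumina sequencing-chip clusters by stalled E. coli RNA polymerase and titrated with SNAP-549-labelled MS2 coat protein from 0.7 or 1.5 nM, doubling to 3 µM, in the absence and then the presence of constant ligand. The buffer was 100 mM Tris-HCl pH 7.5, 80 mM KCl, 4 mM MgCl2, BSA, DTT, yeast tRNA and Tween-20. The apparent Kd is the median of filtered per-cluster fits of binding curves, with green signal normalised to red-channel RNA signal and control-cluster median Fmax.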

[1] = designed as: OFF switch for flavin mononucleotide, no ligand
[2] = ligand present: flavin mononucleotide, designed as: OFF switch for flavin mononucleotide
[3] = designed as: ON switch for flavin mononucleotide, no ligand
[4] = ligand present: flavin mononucleotide, designed as: ON switch for flavin mononucleotide

Row | Sequence | apparent Kd [1] [nM] | apparent Kd [2] [nM] | apparent Kd [3] [nM] | apparent Kd [4] [nM]
1 | GGUUGUCAUAGUCAUCCUUUACGUACAUGAGGAUCACCCAUGUAGGAUAUGCUACUCAAAGAGUAGCAGAAGGGCGUGUGUCUU | 23.1 | 25.5 | – | –
2 | GGUUGUCAUAGUCAUCCUUUCCGUACAUGAGGAUCACCCAUGUAGGAUAUGCUACUCAAAGAGUAGCAGAAGGGCGUGUGUCUU | 17.2 | 18.8 | – | –
3 | GUAAGCGACCAGAAGGGUGACAUGAGGAUCACCCAUGUAGAUGUGUUCCCGCUUGGGAACCGUCCACAGGAUAUGGUUGGCUAU | – | – | 35.3 | 18
4 | GUACCUUAUGAGAAGGCGAUCAUUAAACAUGAUCGAGGAUAUCAUGUAAACAUGAGGAUCACCCAUGUAUGGGUAUUAUGGUAC | – | – | 66.7 | 19.3
5 | GUACUGAAGCUUUGCUUUAGUCGUACAUGAGGAUCACCCAUGUAGGAUAUGGUAAGCUUUGCUUACUAGAAGGAUAGAGUGAUC | 119 | 50.2 | – | –
6 | GUACUGAAGCUUUGCUUUAGUCGUACAUGAGGAUCACCCAUGUAGGAUAUGGUAGGCUUUGCCUACUAGAAGGAUAGAGUGAUC | 89.2 | 33.9 | – | –
7 | GUACUGUAGUGAGGAUAUACGAGAACGAUAGUUCGGCGAUCCAAUUAUACAUGAGGAUCACCCAUGUAGAAGGCACUUCAGUAC | 10.8 | 30.6 | – | –
8 | GUACUGUAGUGAGGAUAUACGAGAUCGAUAGAUCGGCGAUCCAUAUAUACAUGAGGAUCACCCAUGUAGAAGGCACUUCAGUAC | 7.02 | 93.4 | – | –
9 | GUACUGUAGUGAGGAUAUACGAGUGCGAUAGCACGGCGAUCCAUUUAUACAUGAGGAUCACCCAUGUAGAAGGCACUUCAGUAC | 6.15 | 65.6 | – | –
10 | GUAGAGUAAGGAUAUGAUGAAUAGGAUAGAAUGGUUAGAAAUCAGAAGGUACAUGAGGAUCACCCAUGUAAUGU | 22.7 | 20.8 | – | –
11 | GUAGAGUAAGGAUAUGGAGAAUAGGAUAGAAUGGUUAGAAUCUAGAAGGUACAUGAGGAUCACCCAUGUAAUGU | 21.7 | 20.8 | – | –
12 | GUAGAGUAGUGAGGAUAUACGAGUACGAUAGUACGGCGAUCCAUUAAUACAUGAGGAUCACCCAUGUAGAAGGCACUUCUCUAC | 6.6 | 84 | – | –
13 | GUAGCAACAUGAGGAUCACCCAUGUAGGAUAUCGCUAUUGUAAUCAUGAAACAUGAUUACAAUAGCGAGAAGGACAUAUGCUAC | 6.93 | 10.2 | – | –
14 | GUAGCACAAGUUAACAUGAGGAUCACCCAUGUCAGAAGACAUGAGGAUAUGGAUGUGAAGAUAAUCCAGAAGGCAUAAUGCUAA | – | – | 774 | 131
15 | GUAGCAUACAGAGGAUAUUCAAACCGGAAACGGAACAUGAGGAUCACCCAUGUGGCGAAAGCCAGGGAGAAGGCUGAAUGCUAC | – | – | 44.5 | 16.8
16 | GUAGCAUACCGAGGAUAUUCAGGGCUUAAAUAAACAUGAGGAUCACCCAUGUGGCGAAAGCCUAGGGAGAAGGCGGAAUGCUAC | – | – | 14.6 | 13.4
17 | GUAGCAUACGGAGGAUAUUCAUACCGGAAACGGACAUGAGGAUCACCCAUGUGGCGAAAGCCAUGGGAGAAGGCCGUAUGCUAC | – | – | 318 | 149
18 | GUAGCAUGAUUAGGAUAUUCAGCGAAUAGAUUGACAUGAGGAUCACCCAUGUGGCGAAAGCCGAGGGAGAAGGGAUGAUGCUAC | – | – | – | 47.4
19 | GUAGCAUGCCAAGGAUAUUCAUAUAGUAGGCAAACAUGAGGAUCACCCAUGUAAUGAGAGCACUGGGAGAAGGUGGGAUGCUAC | – | – | 28.6 | 21.4
20 | GUAGCAUUAUAAGGAUAUUCAUACCGGAAACGGACAUGAGGAUCACCCAUGUGGCGAAAGCCUUGGGAGAAGGUAUUGUGCUAC | – | – | 402 | 24.6
21 | GUAGCAUUGAGAGGAUAUCCAUACCGGAAACGGACAUGAGGAUCACCCAUGUCGCGAAAGCGGUGGGAGAAGGCUCUAUGCUAC | – | – | 4.52 | 4.46
22 | GUAGCUAGUACAGGAUAUUAGUGCGUGUAGUAUUGAGAAGGGUACAUGAGGAUCACCCAUGUGAUCAAUCACUGUUAAGGUUGC | 221 | 177 | – | –
23 | GUAGCUAUCGCAGGAUAUCCUCAGGCGAAAGCCACAUGAGGAUCACCCAUGUAAAUUAAGAAUUUGGAGAAGGGCGAUAGCUAC | – | – | 479 | 27.3
24 | GUAGCUAUCGGAGGAUAUUCAUGAUACAUGAGGAUCACCCAUGUUAAAUUGGGAGAAGGCCGAUAGCUACAAGAGCGAAAGCUC | – | – | 14.8 | 5.54
25 | GUAGCUAUCGGAGGAUAUUCAUUAAACAUGAGGAUCACCCAUGUUAAAUUGGGAGAAGGCCGAUAGCUACAAGAGCGAAAGCUC | – | – | 7.16 | 5.45
26 | GUAGCUAUUAUUAUACAUGAGGAUCACCCAUGUUACAUGUGUAAGGAUAUUGAAGUUAUUAUUAUCAAGAAGGUACUAUGCUAC | – | – | 15.5 | 8.71
27 | GUAGGGUCAGGAUAUACGGGCGGGAGGAUGUAGUGGAGUUGGUAGAAGGGACAUGAGGAUCACCCAUGUGAGAA | 30.7 | 27.8 | – | –
28 | GUAGUGUAUGUAGGAUAUGUGAAGGAAACAUUUACAGAAGGACAUGAGGAUCACCCAUGUAUUACAGUCAGCAAUCUGACUGUU | 23.6 | 41.2 | – | –

Row | Sequence | apparent Kd [1] [nM] | apparent Kd [2] [nM] | apparent Kd [3] [nM] | apparent Kd [4] [nM]
29 | GUAGUUAGUAGAGGAUAUUAGUAUGUGUAAUAUUGAGAAGGUUACAUGAGGAUCACCCAUGUGAUCAAUCACUGUUAAGGUUGC | 6.48 | 6.71 | – | –
30 | GUAUAUAGUGUGAGGAUAUGCUGGUCCUUGGAUCAGCAGAAGGCACAUGAGGAUCACCCAUGUAGUUAAAUAUA | 34.4 | 82 | – | –
31 | GUAUAUAGUGUGAGGAUAUGCUGGUCCUUGGAUCAGCAGAAGGCACAUGAGGAUCACCCAUGUAGUUUAUUAUU | 25 | 80.3 | – | –
32 | GUAUCACGAGGAUAUACAUGAGGAUCACCCAUGUAGAAGCCAUGUGGUGCUCAAGUAUGUAGAAGGCGUGCUCC | – | 33.3 | – | –
33 | GUAUCAUACCAAGGAUAUUUAGGACUUGUAUAGACAUGAGGAUCACCCAUGUGGCGUUAGUCACGGGAGAAGGUGGUAUGAUAC | – | – | 88.4 | 17.5
34 | GUAUGAGCGAUAGGAUAUACUGAGAUUGAAUGGGUAGAAGGAUUUCUUGUGGGAAAGACAUGAGGAUCACCCAUGUCGCGGACC | – | – | 299 | 176
35 | GUAUUUGAAGUAAGGAUAUGCCUCUGGAAACGGAGGUAGAAGGUACAUGAGGAUCACCCAUGUUUCUCUUUUGG | 16 | 23.3 | – | –
36 | GUAUUUUAAGUAAGGAUAUGCCUCUGGAAACGGAGGUAGAAGGUACAUGAGGAUCACCCAUGUUUCUCUUUUGG | 16.3 | 20.6 | – | –
37 | GUCACACACCGCUCCGUGUCUGACAUGAGGAUCACCCAUGUGAGAAGGUAGCGUCGCAGUAACGUUAAGGAUAUCACGUACAGA | 7.04 | 7.4 | – | –
38 | GUCACCUCGUGAGGAUAUACAACACUGCUUCGGCAGUGUAUUAAGAUCACAUGAGGAUCACCCAUGUAGAAGGCACGAGCUGAU | 17.2 | 221 | – | –
39 | GUCACUAGAGGAUAUACAAUGGUAUAUGAUCCUAGAGACAAACAUGAGGAUCACCCAUGUAGAAGGCUAGUAUU | 155 | 37.4 | – | –
40 | GUCAGCCCGUGAGGAUAUACAACACUGCUUCGGCAGUGUAUUAAGAUCACAUGAGGAUCACCCAUGUAGAAGGCACGAGCUGAU | 13.1 | 266 | – | –
41 | GUCAGCUCGUGAGGAUAUACAACACUGCUGCGGCAGUGUAUUAAGAUCACAUGAGGAUCACCCAUGUAGAAGGCACGAGCUGAU | 13.7 | 262 | – | –
42 | GUCAGCUCGUGAGGAUAUACAACACUGCUUCGGCAGUCUAUUAAGAUCACAUGAGGAUCACCCAUGUAGAAGGCACGAGCUGAU | 14.9 | 292 | – | –
43 | GUCAGCUCGUGAGGAUAUACAACACUGCUUCGGCAGUGUAUUAAGAUCACAUGAGGAUCACCCAUGUAGAAGGAACGAGCUGAU | 7.52 | 24.2 | – | –
44 | GUCAGCUCGUGAGGAUAUACAACACUGCUUCGGCAGUGUAUUAAGAUCACAUGAGGAUCACCCAUGUAGAAGGCUCGAGCUGAU | 14.6 | 271 | – | –
45 | GUCAGCUCGUGAGGAUAUACAGCACUGCUUCGGCAGUGUAUUAAGAUCACAUGAGGAUCACCCAUGUAGAAGGCACGAGCUGAU | 28.1 | 599 | – | –
46 | GUCAGCUCGUGAGGAUAUACAUGUGCUGGAGACAGCACUAAAGUUUUCACAUGAGGAUCACCCAUGUAGAAGGCACGAGCUGAU | 15.4 | 36 | – | –
47 | GUCAGCUCGUGAGGAUAUACAUGUGCUGGAGACAGCACUAUUAAGUUCACAUGAGGAUCACCCAUGUAGAAGGCACGAGCUGAU | 15.9 | 20.8 | – | –
48 | GUCAGCUCGUGAGGAUAUACAUGUGCUGGAGACAGCACUAUUGAGUUCACAUGAGGAUCACCCAUGUAGAAGGCACGAGCUGAU | 15.5 | 27.4 | – | –
49 | GUCAGGUGAGGAUAUACGCGGCUGACGAAACGUUAUACCGAGUAGAAGGCACAUGAGGAUCACCCAUGUUCGGG | 109 | 59.6 | – | –
50 | GUCAUGUCAGGAUAUGCUUAUGGUGGGUGCUCAGACAUGAUGCAGAAGGGACAUGAGGAUCACCCAUGUACUGU | 35.8 | 60.9 | – | –
51 | GUCAUGUUAGGAUAUCUAACAUGUGACUUCGGUCACUGUCCAGAGAAGGAACAUGAGGAUCACCCAUGUUGGAC | 14.7 | 15.9 | – | –
52 | GUCCCAGCUGAGGAUAUUAUCUGGCUCGACCGAUAAGAAGGCAGUACAUGAGGAUCACCCAUGUGGUUCGUUCG | 31.5 | 70.7 | – | –
53 | GUCGAAACCAUACUAGUCGACGGUCAGGAUAUACAUGAGGAUCACCCAUGUGCUAUUGAUACUAUGUAGAAGGGACCCACCGCA | 15 | 24.6 | – | –
54 | GUCGAAGCUGUACCAGUCGACGGUCAGGAUAUACAUGAGGAUCACCCAUGUGCUAUUGAUACUAUGUAGAAGGGACCCACCGCA | 10.7 | 11.2 | – | –
55 | GUCGGAAACGACAAAAGUAGCAUACGAGAAGGCUGAUCCACGACAUGAGGAUCACCCAUGUAUUUAGAGGAUAUUGGAUGCUAC | – | – | 134 | 21.6
